Measurements gathered from unrelated publications.
Each line is one published result; the experiments were not run side by side.
PTPN7: Tyrosine-protein phosphatase non-receptor type 7 (PTPN7, Homo sapiens, UniProt P35236)
RARG: Retinoic acid receptor gamma (RARG, Homo sapiens, UniProt P13631)
murD: UDP-N-acetylmuramoylalanine--D-glutamate ligase (murD, Escherichia coli K-12, UniProt P14900)
ABCB1: ATP-dependent translocase ABCB1 (ABCB1, Homo sapiens, UniProt P08183)
HDAC1: Histone deacetylase 1 (HDAC1, Homo sapiens, UniProt Q13547)
PDE8A: High affinity cAMP-specific and IBMX-insensitive 3',5'-cyclic phosphodiesterase 8A (PDE8A, Homo sapiens, UniProt O60658)
HDAC8: Histone deacetylase 8 (HDAC8, Homo sapiens, UniProt Q9BY41)
BCKDK: Branched-chain alpha-ketoacid dehydrogenase kinase (BCKDK, Homo sapiens, UniProt O14874)
SLC47A2: Multidrug and toxin extrusion protein 2 (SLC47A2, Homo sapiens, UniProt Q86VL8)
CYP2A6: Cytochrome P450 2A6 (CYP2A6, Homo sapiens, UniProt P11509)
ALOX5: Polyunsaturated fatty acid 5-lipoxygenase (ALOX5, Homo sapiens, UniProt P09917)

O=C1c2ccccc2-c2cccc3cccc1c23  IC50 (PTPN7; enzyme activity, inhibitor, fluorescence): 35 µM
Cc1ccc(-c2cc(-c3ccc(-c4ccc(C(=O)O)cc4)[nH]3)nc3c(C(C)C)cccc23)cc1  IC50 (RARG; reporter gene, antagonist): > 3.3 µM
O=C(Nc1ccc(C=NNS(=O)(=O)c2ccc3ccccc3c2)cc1)c1ccccc1[N+](=O)[O-]  IC50 (murD; enzyme activity, inhibitor, absorbance): 45 µM
N[C@@H](CC(=O)N1CCN(C(c2ccc(F)cc2)c2ccc(F)cc2)CC1)C(=O)N1Cc2ccccc2C1  IC50 (Dipeptidyl peptidase 8 (Homo sapiens, UniProt Q6V1X1); enzyme activity, inhibitor): 0.128 µM
CCN(CC)CCNC(=O)c1c(C)[nH]c(/C=C2\C(=O)Nc3ccc(F)cc32)c1C  IC50 (ABCB1; transporter efflux, inhibitor; LLC-PK1; 1 h): 6.7 µM
O=C(NO)c1ccc(NC(=O)C2(c3ccccc3)CCCC2)c(F)c1  IC50 (HDAC1; enzyme activity, inhibitor): 0.181 µM
COc1cc(/C=C2\SC(=O)NC2=O)cc(F)c1OCCNc1nc2c(cnn2C2CCCC2)c(=O)[nH]1  IC50 (PDE8A; enzyme activity, inhibitor): 0.091 µM
COC(=O)[C@]1(O)C[C@@H](O)[C@@H](O)[C@H](OC(=O)/C=C/c2ccc(O)c(O)c2)C1  IC50 (HDAC8; enzyme activity, inhibitor): 8.22 µM
CC(C)c1cccc2c(/C=C/c3ccccc3)cc(-c3ccc(-c4ccc(C(=O)O)cc4)[nH]3)nc12  IC50 (RARG; reporter gene, antagonist): > 3.3 µM
CC1=CC[C@H]2[C@@H]([C@@H]1CC[C@H]1[C@]3(C)CC[C@H](O)C(C)(C)O[C@H]3CC[C@]1(C)O)C(C)(C)CC[C@]2(C)O  IC50 (ABCB1; transporter efflux, inhibitor, fluorescence; KB-V1; 10 min): 50 to 100 µM
CCCc1nc2c(n1Cc1ccc(-c3ccccc3-c3nnn[nH]3)cc1)C(=O)CCCC2  IC50 (BCKDK; enzyme activity, inhibitor): 0.68 µM
CCCCCCCCCCCCCCCc1cccc(O)c1C(=O)O  IC50 (Histone acetyltransferase KAT2B (KAT2B, Homo sapiens, UniProt Q92831); enzyme activity, inhibitor, radiometric): > 200 µM
CCS(=O)(=O)N1CC(CC#N)(n2cc(-c3ncnc4[nH]ccc34)cn2)C1  IC50 (SLC47A2; transporter uptake, inhibitor, radiometric; 2 min): 13.7 µM
CNC(=O)c1cc2c(Oc3ccc(NC(=O)C4(C(=O)Nc5ccc(F)cc5)CC4)cc3)ccnc2cc1OC  IC50 (Tyrosine-protein kinase Srms (SRMS, Homo sapiens, UniProt Q9H3Y6); enzyme activity, inhibitor, radiometric): 0.01 µM
CCCc1nc2c(C)cc(-c3nc4ccccc4n3C)cc2n1Cc1ccc(-c2ccccc2C(=O)O)cc1  IC50 (BCKDK; enzyme activity, inhibitor): > 300 µM
CC/C=C\C/C=C\C/C=C\C/C=C\C/C=C\CCCC(=O)O  IC50 (DNA polymerase (POLA1, Bos taurus, UniProt A0AAA9TD94); enzyme activity, inhibitor): 32.1 µM
Cc1nccc2c1c(=O)n(C)c1cc(OC[C@@H](N)CC(C)C)c(C#N)cc21  IC50 (Mu-type opioid receptor (OPRM1, Homo sapiens, UniProt P35372); cell-free assay): > 30 µM
C=CC(=O)Nc1cc(Nc2nccc(Nc3cc(Cl)c(F)cc3C(C)(C)O)n2)c(OC)cc1N1CC[C@@H](N(C)C)C1  IC50 (CYP2A6; enzyme activity, inhibitor; human, liver microsomes): > 30 µM
C=C(C)[C@@H]1CCC(C)=C[C@H]1c1c(O)cc(CCC)cc1O  IC50 (ALOX5; enzyme activity in cells, inhibitor): 7.6 µM
CCc1cc(/C(C)=N/OCc2ccc(C3CCCCC3)c(C(F)(F)F)c2)ccc1CN1CC(C(=O)O)C1  IC50 (CYP2A6; enzyme activity, inhibitor; human, liver microsomes; 20 min): > 1.1 µM
C=C(C)[C@@H]1CCC(C)=C[C@H]1c1c(O)cc(CCCCC)cc1O  IC50 (ALOX5; enzyme activity in cells, inhibitor): > 10 µM
O=c1c(O)c(-c2ccc(O)cc2)oc2cc(O)cc(O)c12  IC50 (HDAC8; enzyme activity, inhibitor): 7.8 µM
O=C(O)C(=O)CC(=O)c1cccc(N(Cc2ccccc2)Cc2ccccc2)c1  IC50 (PTPN7; enzyme activity, inhibitor, absorbance; pH 7): 87 µM
COc1ccc(C2=NN(C3CCCCCC3)C(=O)[C@@H]3CC=CC[C@H]23)cc1-c1ccc(C(N)=O)cc1 (relative stereo)  IC50 (PDE8A; enzyme activity, inhibitor): > 10 µM
N#Cc1ccc(COc2ccccc2C=NNS(=O)(=O)c2ccc3ccccc3c2)cc1  IC50 (murD; enzyme activity, inhibitor, absorbance): 62 µM
CCCCC(=O)N(Cc1ccc(-c2ccccc2-c2nnn[nH]2)cc1)[C@H](C(=O)O)C(C)C  IC50 (BCKDK; enzyme activity, inhibitor): 1.67 µM
CN/C(=N/CCSCc1nc[nH]c1C)NC#N  IC50 (SLC47A2; transporter uptake, inhibitor, radiometric; HEK293; 5 min, pH 8.5): 3.6 µM
CCCC[C@H](NC(=O)[C@H](C)c1c(C)[nH]c2ccc(O)cc12)c1ncc(-c2cc3ccccc3nc2OC)[nH]1  IC50 (HDAC1; enzyme activity, inhibitor): 0.04 µM
CCCCCc1cc(O)c(C/C=C(\C)CCC=C(C)C)c(O)c1  IC50 (ALOX5; enzyme activity in cells, inhibitor): 2 µM
CCOc1nc2cccc(C(=O)O)c2n1Cc1ccc(-c2ccccc2-c2nnn[nH]2)cc1  IC50 (BCKDK; enzyme activity, inhibitor): 4.28 µM
O=C(O)c1cc(O)c2c(c1)[C@H]([C@H]1c3cc(C(=O)O)cc(O)c3C(=O)c3c(O[C@@H]4O[C@H](CO)[C@@H](O)[C@H](O)[C@H]4O)cccc31)c1cccc(O[C@@H]3O[C@H](CO)[C@@H](O)[C@H](O)[C@H]3O)c1C2=O  IC50 (PTPN7; enzyme activity, inhibitor, fluorescence): 1 µM
CSCC[C@H](NC(=O)[C@H](Cc1c[nH]c2ccccc12)NC(=O)CNC(=O)[C@H](Cc1ccc(O)cc1)NC(=O)[C@H](C)NC(=O)[C@@H](CCC(=O)O)NC(=O)CN1CCN(CC(=O)O)CCN(CC(=O)O)CCN(CC(=O)O)CC1)C(=O)N[C@@H](CC(=O)O)C(=O)N[C@@H](Cc1cccc2ccccc12)C(N)=O  IC50 (Gastrin/cholecystokinin type B receptor (Rattus norvegicus, UniProt P30553); ligand displacement, radioligand): 0.00192 µM
CN1CCN(c2ccc(Nc3ncc4cc(C#N)c(=O)n(C5CCCC5)c4n3)cc2)CC1  IC50 (Serine/threonine-protein kinase PLK2 (PLK2, Homo sapiens, UniProt Q9NYY3); enzyme activity, inhibitor): 2.17 µM
CCCc1nc(C(C)(C)O)c(C(=O)O)n1Cc1ccc(-c2ccccc2-c2nnn[nH]2)cc1  IC50 (BCKDK; enzyme activity, inhibitor): 198 µM
O=C(Nc1ccccc1C=NNS(=O)(=O)c1ccc2ccccc2c1)c1ccc([N+](=O)[O-])cc1  IC50 (murD; enzyme activity, inhibitor, absorbance): 43 µM
